# Measured values published in ChEMBL document CHEMBL5724801, “EUbOPEN Chemogenomics Library - Multiplex” (2024).
# Values joined by “and” are separate entries in the source; they are usually repeats but may differ in a detail not shown here. Equal values may be shown once.
# Test system: Fibroblast
# Assay: Multiplex assay against human fibroblast
# Assay type: toxicity, cell-based
# Method in brief: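 Four dyes were applied at seeding to live cells: Hoechst33342, BioTracker Green Microtubule Cytoskeleton Dye, MitoTracker Red and Annexin V Alexa Fluor 680. Imaging after compound addition used a CQ1 microscope at 37°C and 5% CO2. CellPathfinder machine-learning gating then sorted cells into Hoechst high-intensity objects or normal cells, normal cells into healthy, pyknosed or fragmented nuclei, and pyknosed cells into mitotic or apoptotic, with tubulin, mitochondrial-mass and membrane-permeability phenotypes given as per cents of healthy-nucleus cells.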
# [1] = 12 h, 1 µM, compound concentration 1 uM
# [2] = 12 h, 10 µM, compound concentration 10 uM
# [3] = 24 h, 1 µM, compound concentration 1 uM
# [4] = 24 h, 10 µM, compound concentration 10 uM
# [5] = 48 h, 1 µM, compound concentration 1 uM
# [6] = 48 h, 10 µM, compound concentration 10 uM
smiles,measurement,setting,value
CC(C)c1noc(N2CCC(COc3ccc(-c4ccc(S(C)(=O)=O)cc4)nc3)CC2)n1 [GSK-1292263],Population Apoptotic (%),[1],38% and 29%
same,Population Fragmented Nuclei (%),[1],14% and 18%
same,Population Healthy Nuclei (%),[1],74% and 50%
same,Population Hoechst High Intensity Objects (%),[1],2% and 6%
same,Population Membrane Permeable-Phenotype (%),[1],0% and 4%
same,Population Mitochondria Different-Phenotype (%),[1],1% and 5%
same,Population Mitotic Cells (%),[1],61% and 70%
same,Population Normal (%),[1],97% and 93%
same,Population Pyknosed Nuclei (%),[1],11% and 31%
same,Population Tubulin-Different-Phenotype (%),[1],21% and 41%
same,Total Cell Count,[1],189 and 149
same,Population Apoptotic (%),[2],39% and 35%
same,Population Healthy Nuclei (%),[2],65% and 45%
same,Population Hoechst High Intensity Objects (%),[2],3% and 2%
same,Population Membrane Permeable-Phenotype (%),[2],1% and 6%
same,Population Mitochondria Different-Phenotype (%),[2],5% and 10%
same,Population Mitotic Cells (%),[2],60% and 64%
same,Population Normal (%),[2],96% and 97%
same,Population Pyknosed Nuclei (%),[2],26% and 27%
same,Population Tubulin-Different-Phenotype (%),[2],39% and 61%
same,Total Cell Count,[2],162 and 145
same,Population Apoptotic (%),[3],50% and 44%
same,Population Fragmented Nuclei (%),[3],9% and 20%
same,Population Healthy Nuclei (%),[3],78% and 53%
same,Population Hoechst High Intensity Objects (%),[3],3% and 7%
same,Population Membrane Permeable-Phenotype (%),[3],1% and 4%
same,Population Mitochondria Different-Phenotype (%),[3],0% and 2%
same,Population Mitotic Cells (%),[3],50% and 55%
same,Population Normal (%),[3],96% and 92%
same,Population Pyknosed Nuclei (%),[3],11% and 25%
same,Population Tubulin-Different-Phenotype (%),[3],17% and 41%
same,Total Cell Count,[3],182 and 142
same,Population Apoptotic (%),[4],52% and 46%
same,Population Fragmented Nuclei (%),[4],12% and 21%
same,Population Healthy Nuclei (%),[4],67% and 55%
same,Population Hoechst High Intensity Objects (%),[4],2% and 3%
same,Population Membrane Permeable-Phenotype (%),[4],1% and 10%
same,Population Mitochondria Different-Phenotype (%),[4],5% and 10%
same,Population Mitotic Cells (%),[4],47% and 53%
same,Population Normal (%),[4],97% and 96%
same,Population Pyknosed Nuclei (%),[4],20% and 23%
same,Population Tubulin-Different-Phenotype (%),[4],50% and 56%
same,Total Cell Count,[4],168 and 123
same,Population Apoptotic (%),[5],66% and 54%
same,Population Fragmented Nuclei (%),[5],19% and 27%
same,Population Healthy Nuclei (%),[5],74% and 47%
same,Population Hoechst High Intensity Objects (%),[5],3% and 8%
same,Population Membrane Permeable-Phenotype (%),[5],0% and 13%
same,Population Mitochondria Different-Phenotype (%),[5],1% and 4%
same,Population Mitotic Cells (%),[5],33% and 45%
same,Population Normal (%),[5],96% and 91%
same,Population Tubulin-Different-Phenotype (%),[5],22% and 55%
same,Total Cell Count,[5],193 and 156
same,Population Apoptotic (%),[6],63% and 50%
same,Population Fragmented Nuclei (%),[6],13% and 31%
same,Population Healthy Nuclei (%),[6],65% and 51%
same,Population Hoechst High Intensity Objects (%),[6],2% and 0%
same,Population Membrane Permeable-Phenotype (%),[6],0% and 9%
same,Population Mitochondria Different-Phenotype (%),[6],8% and 14%
same,Population Mitotic Cells (%),[6],36% and 50%
same,Population Normal (%),[6],97% and 100%
same,Population Pyknosed Nuclei (%),[6],20% and 17%
same,Population Tubulin-Different-Phenotype (%),[6],48% and 76%
same,Total Cell Count,[6],164 and 125
